Measurements pooled from the literature.
Each line is one published result; the experiments were not run side by side.
EGFR: Epidermal growth factor receptor (EGFR, Homo sapiens, UniProt P00533)
EGFR A750P/del747-749: Epidermal growth factor receptor (EGFR, Homo sapiens, UniProt P00533, A750P/del747-749)
EGFR G719C: Epidermal growth factor receptor (EGFR, Homo sapiens, UniProt P00533, G719C)
EGFR L861Q: Epidermal growth factor receptor (EGFR, Homo sapiens, UniProt P00533, L861Q)
EGFR del747-752/P753S: Epidermal growth factor receptor (EGFR, Homo sapiens, UniProt P00533, del747-752/P753S)
EGFR L858R: Epidermal growth factor receptor (EGFR, Homo sapiens, UniProt P00533, L858R)
EGFR del746-750: Epidermal growth factor receptor (EGFR, Homo sapiens, UniProt P00533, del746-750)
EGFR G719S: Epidermal growth factor receptor (EGFR, Homo sapiens, UniProt P00533, G719S)
EGFR T790M: Epidermal growth factor receptor (EGFR, Homo sapiens, UniProt P00533, T790M)

C[C@@H]1CN(c2ccc3ncc(-c4ccc5[nH]nc(C6CC6)c5c4)n3n2)C[C@H](C)O1
remaining binding (EGFR; binding; competition with immobilised ligand; 50 nM): 60%

c1cncc(-c2cccc(Nc3nccc(NC4CCCCC4)n3)c2)c1
remaining binding (EGFR A750P/del747-749; binding; competition with immobilised ligand; 10 µM): 36%

c1cnn2ncc(-c3ccnc(N4CCC45COC5)n3)c2c1
remaining binding (EGFR G719C; binding; 1 µM): 100%

O=C(NCCCN1CCOCC1)c1ccc(Nc2ncc(Cl)c(-c3ccc(Cl)s3)n2)cc1
remaining binding (EGFR A750P/del747-749; binding; competition with immobilised ligand; 1 µM): 72%

CN1CCN(c2ccc(Nc3nccc(-c4ccccc4)n3)cc2C(F)(F)F)CC1
remaining binding (EGFR L861Q; binding; 10 µM): 94%

CNC(=O)[C@@H]1CC[C@@H](n2c(-c3ccc4cnccc4c3)nc3ccc(C(=O)NCc4cccc(C(N)=O)c4)cc32)C1
remaining binding (EGFR del747-752/P753S; binding; competition with immobilised ligand; 1 µM): 100%

Cc1noc([C@H]2C[C@@H](c3ccc(C(F)(F)F)cc3)CN(C(=O)N3CCS(=O)(=O)C3)C2)n1
remaining binding (Epidermal growth factor receptor (EGFR, Homo sapiens, UniProt P00533, L858R/T790M); cell-free assay; competition with immobilised ligand; 1 µM): 96%

CC(C)(C)c1ccc(-c2nc(CBr)nn2-c2cccc(O)c2)cc1
remaining binding (EGFR L858R; cell-free assay; competition with immobilised ligand; 10 µM): 78%

CN(c1nccc(-c2cnn3ncccc23)n1)C1CC1
remaining binding (EGFR L858R; binding; 1 µM): 100%

O=C(NCC1CCOCC1)c1n[nH]cc1NC(=O)c1c(F)cccc1F
remaining binding (EGFR; binding; competition with immobilised ligand; 1 µM): 99%

Cc1cnn2ncc(-c3ccnc(N(C)C)n3)c2c1
remaining binding (EGFR del746-750; binding; 1 µM): 100%

O=C(Nc1c[nH]nc1C(=O)NC1CCNCC1)c1cc(F)cc(F)c1
remaining binding (EGFR; binding; competition with immobilised ligand; 1 µM): 96%

CN1CCN(c2ccc(Nc3nccc(-c4cccc([N+](=O)[O-])c4)n3)cc2C(F)(F)F)CC1
remaining binding (EGFR del746-750; binding; 10 µM): 34%

CNC(=O)c1ccc(Nc2ncc(C(F)(F)F)c(NCc3nccnc3N(C)S(C)(=O)=O)n2)cc1
remaining binding (EGFR L861Q; cell-free assay; competition with immobilised ligand; 0.1 µM): 100%

O=C(NCCCN1CCOCC1)c1ccc(Nc2nccc(-c3cc4ccccc4s3)n2)cc1
remaining binding (EGFR L858R; binding; competition with immobilised ligand; 1 µM): 88%

CC1CCCN1c1nccc(-c2cnn3ncccc23)n1 (stereo not drawn)
remaining binding (EGFR; binding; 1 µM): 100%

O=C(c1ccc(Nc2nccc(-c3cc4ccccc4s3)n2)cc1)N1CCC(N2CCCC2)CC1
remaining binding (EGFR G719C; binding; competition with immobilised ligand; 1 µM): 93%

NS(=O)(=O)c1cc(NC(=O)C2(c3ccccc3Cl)CC2)ccc1Oc1cccc(Cl)c1
remaining binding (EGFR del747-752/P753S; cell-free assay; competition with immobilised ligand; 1 µM): 57%

Nc1ncc2c(n1)-c1c([nH]c3ccc(C#CC4CC4)cc13)CCCC2
remaining binding (EGFR G719S; binding; competition with immobilised ligand; 1 µM): 98%

COc1cnc(Nc2cccc(S(N)(=O)=O)c2)nc1N1CCN(c2ccccc2)C(=O)C1
remaining binding (EGFR G719C; binding; competition with immobilised ligand; 1 µM): 100%

Cc1nccc(COC(=O)N2C[C@@H]3[C@@H](CNC(=O)c4ccc5[nH]nnc5c4)[C@@H]3C2)n1
remaining binding (EGFR A750P/del747-749; cell-free assay; competition with immobilised ligand; 1 µM): 71%

C[C@H]1CCN(c2nccc(-c3cnn4ncccc34)n2)C1
remaining binding (EGFR; binding; 1 µM): 100%

CNCc1ccccc1-c1csc([C@H](C)Nc2nc(C)nc3cc(OC)c(OC)cc23)c1
remaining binding (EGFR del747-752/P753S; cell-free assay; competition with immobilised ligand; 1 µM): 100%

O=C(c1ccc(Nc2ncc(Cl)c(-c3ccc(Cl)s3)n2)cc1)N1CCC(N2CCCC2)CC1
remaining binding (Epidermal growth factor receptor (EGFR, Homo sapiens, UniProt P00533, del747-750/T751S); binding; competition with immobilised ligand; 1 µM): 100%

O=C(NC1CCC1)c1ccc2nc(-c3cccc(NS(=O)(=O)NCCN4CCCCC4)c3)cn2c1
remaining binding (EGFR del747-752/P753S; cell-free assay; competition with immobilised ligand; 10 µM): 100%

Cc1nc(N2CC[C@@H](O)C2)ncc1-c1cc(C(F)(F)F)cc2[nH]ncc12
remaining binding (EGFR G719C; cell-free assay; competition with immobilised ligand; 1 µM): 100%

O=C(c1ccc(Nc2ncc(Cl)c(-c3cc4ccccc4s3)n2)cc1)N1CCC(N2CCCC2)CC1
remaining binding (EGFR del747-752/P753S; binding; competition with immobilised ligand; 1 µM): 79%

CCC(=N\O)/C(C)=C/c1ccc(F)cc1
remaining binding (EGFR T790M; cell-free assay; competition with immobilised ligand; 1 µM): 100%

Cc1cnc(Nc2ccc(C(=O)N3CCC(N4CCCC4)CC3)cc2)nc1-c1cc2ccccc2s1
remaining binding (EGFR L858R; binding; competition with immobilised ligand; 1 µM): 72%

COc1ccnn2ncc(-c3ccnc(N(C)C)n3)c12
remaining binding (EGFR G719C; binding; 1 µM): 92%

CC(C)(O)c1cncc(-c2nc3ccc(F)cc3n2C2CC2)c1
remaining binding (EGFR L861Q; cell-free assay; competition with immobilised ligand; 1 µM): 100%

CCN1CCN(Cc2ccc(C(=O)Nc3ccc(C)c(Oc4ccc5c(c4)CC(=O)N5)c3)cc2C(F)(F)F)CC1
remaining binding (EGFR G719S; binding; competition with immobilised ligand; 1 µM): 80%

CN(CCCC(F)(F)F)c1nccc(-c2cnn3ncccc23)n1
remaining binding (EGFR del746-750; binding; 1 µM): 80%

COc1ncc2cc3ccccc3nc2c1C#N
remaining binding (EGFR T790M; cell-free assay; competition with immobilised ligand; 5 µM): 100%

COc1cnc(Nc2cccc(S(N)(=O)=O)c2)nc1N1CCN(c2ccccc2)CC1
remaining binding (EGFR del747-752/P753S; binding; competition with immobilised ligand; 1 µM): 85%

Cc1ccc(NC(=O)c2ccc(CN3CCN(C)CC3)cc2)cc1Nc1nccc(-c2cccnc2)n1
remaining binding (EGFR; cell-free assay; competition with immobilised ligand; 10 µM): 71%
